Reference: ChEMBL document CHEMBL1123677, “Structure-activity studies of 5-[[4-(4,5-dihydro-2-oxazolyl) phenoxy]alkyl]-3-methylisoxazoles: inhibitors of picornavirus uncoating” (J Med Chem, 1987)
In brackets after ≈: the same amount, converted by molar mass.

Assays:
[1] = system: Human rhinovirus 1A; assay: Expanded antirhinoviral activity against the rhinovirus serotype 1A; assay type: functional
Method in brief: (§1)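 Selected compounds were tested across a 15-serotype rhinovirus panel: the five secondary serotypes plus 10 more. An MIC was recorded for each serotype. MIC80, the concentration inhibiting 80% of serotypes tested, was also derived from this panel.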

[2] = system: rhinovirus A50; assay: Expanded antirhinoviral activity against the rhinovirus serotype 50; assay type: functional; details: Rhinovirus A; method in brief: as §1
[3] = system: rhinovirus A89; assay: Expanded antirhinoviral activity against the rhinovirus serotype 89; assay type: functional, human rhinovirus type 89; details: Rhinovirus A; method in brief: as §1
[4] = system: rhinovirus A22; assay: Expanded antirhinoviral activity against the rhinovirus serotype 22; assay type: functional; details: Rhinovirus A; method in brief: as §1
[5] = system: rhinovirus A21; assay: Expanded antirhinoviral activity against the rhinovirus serotype 21; assay type: functional; details: Rhinovirus A; method in brief: as §1
[6] = system: rhinovirus A2; assay: Expanded antirhinoviral activity against the rhinovirus serotype 2; assay type: functional, human rhinovirus type 2; details: Rhinovirus A; method in brief: as §1
[7] = system: rhinovirus B14; assay: Expanded antirhinoviral activity against the rhinovirus serotype 14; assay type: functional, human rhinovirus type 14; details: Rhinovirus B; method in brief: as §1
[8] = system: Human rhinovirus sp.; assay: Mean of MIC's was determined for the five types of virus like HRV-2, HRV-1A,HRV-22,HRV-41 and HRV-50; assay type: functional
Method in brief: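 MIC measured by plaque reduction against HRV-2 first. The value is the mean of the MICs across these five serotypes.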

[9] = system: rhinovirus A25; assay: Expanded antirhinoviral activity against the rhinovirus serotype 25; assay type: functional; details: Rhinovirus A; method in brief: as §1
[10] = system: rhinovirus A2; assay: Antirhinovirus activity was assessed and the maximum testable concentration that causes no apparent effects on the cell monolayers was determined against HRV-2 virus in vitro.; assay type: functional, human rhinovirus type 2
[11] = system: rhinovirus A30; assay: Expanded antirhinoviral activity against the rhinovirus serotype 30; assay type: functional; details: Rhinovirus A; method in brief: as §1
[12] = Partition coefficient (logP); assay type: physicochemical; details: octanol/water
[13] = system: rhinovirus A2; assay: Antiviral activity determined by ability to inhibit the HRV-2( human rhinovirus type -2) virus by plaque reduction assay in vitro; assay type: functional; details: Rhinovirus A
Method in brief: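 Plaque reduction assay against human rhinovirus type 2 (HRV-2), following an earlier reported method. The value is the MIC, the minimum inhibitory concentration.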

[14] = system: human rhinovirus (15-serotype panel); assay: Antirhinovirus activity was determined by the ability to inhibit the growth of 80% of a panel of 15 human rhinovirus serotypes
[15] = system: rhinovirus A41; assay: Expanded antirhinoviral activity against the rhinovirus serotype 41; assay type: functional; details: Rhinovirus A; method in brief: as §1
[16] = system: rhinovirus B6; assay: Expanded antirhinoviral activity against the rhinovirus serotype 6; assay type: functional; details: Rhinovirus B; method in brief: as §1
[17] = system: rhinovirus A67; assay: Expanded antirhinoviral activity against the rhinovirus serotype 67; assay type: functional; details: Rhinovirus A; method in brief: as §1
[18] = system: rhinovirus A15; assay: Expanded antirhinoviral activity against the rhinovirus serotype 15; assay type: functional; details: Rhinovirus A; method in brief: as §1
[19] = system: rhinovirus B86; assay: Expanded antirhinoviral activity against the rhinovirus serotype 86; assay type: functional; details: Rhinovirus B; method in brief: as §1
[20] = system: rhinovirus A1B; assay: Expanded antirhinoviral activity against the rhinovirus serotype 1B; assay type: functional, human rhinovirus type 1b; details: Rhinovirus A; method in brief: as §1

`Cc1cc(CCCCCOc2ccc(C3=NCCO3)cc2[N+](=O)[O-])on1` showed an MIC [1] of 0.9 µM (≈ 0.323 µg/mL), an MIC [2] of 0.2 µM (≈ 0.0719 µg/mL) and an MIC [3] of 0.06 µM (≈ 0.0216 µg/mL). It also gave an MIC [4] of 0.1 µM (≈ 0.0359 µg/mL), an MIC [5] of 0.06 µM (≈ 0.0216 µg/mL) and an MIC [6] of 0.06 µM (≈ 0.0216 µg/mL). For the same compound, the MIC [7] was 1.8 µM (≈ 0.647 µg/mL), the MIC [8] was 0.7 µM (≈ 0.252 µg/mL) and the MIC [9] was 1.9 µM (≈ 0.683 µg/mL). It also gave an MTL [10] of 3.9 µM, an MIC [11] of 0.1 µM (≈ 0.0359 µg/mL) and a logP [12] of 3.49. It also gave an MIC [13] of 0.04 µM (≈ 0.0144 µg/mL), an MIC80 [14] of 1.8 µM (≈ 0.647 µg/mL) and an MIC [15] of 2 µM (≈ 0.719 µg/mL). The MIC [16] was 1.6 µM (≈ 0.575 µg/mL), the MIC [17] was 0.2 µM (≈ 0.0719 µg/mL) and the MIC [18] was 0.3 µM (≈ 0.108 µg/mL). For the same compound, the MIC [19] was 2 µM (≈ 0.719 µg/mL) and the MIC [20] was 0.2 µM (≈ 0.0719 µg/mL).
